The term inhibition denotes the percentage by which the read-out fell short of the control. What is called IC20 is the concentration needed for an effect of 20%.

Common to all, as to type: functional
Assay [1] concerns LNCaP C4-2B. The experiment in a line: Inhibition of migration of human C4-2B cells at 100 uM after 24 hrs. An outline of the steps:
(§1)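 Wound-healing migration assay. Confluent monolayers were washed twice with PBS and scratched to leave a gap of about 1500 µm, then imaged. Fresh medium was added with or without compound, at concentrations set from the 24 h MTT assay. The wound was imaged again after 24 h. Migration was quantified against the earlier images as migratory velocity (µm/h).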

The species entered for the next assay is Homo sapiens. The experiment in a line: (§2) Inhibition of migration of human Hs578Ts(i)8 cells at 100 uM after 24 hrs. An outline of the steps: as §1
For assay [2], the system named is LNCaP C4-2B. The experiment in a line: […] human C4-2B cells assessed as reduction in cell viability after 24 hrs. The procedure, abridged:
(§3)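 MTT viability assay. Cells seeded at 1.5×10^4 per well in medium with 5% FBS and penicillin/streptomycin, then grown 24 h at 37 °C in 5% CO2. Treated 24 h at 1, 5, 10, 20, 40, 60, 80 and 100 μM. Half the medium was removed before adding MTT, and optical density was read. Three independent experiments were run per concentration. OD80/IC20 (20% inhibition) was read from the graphs.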

Assay [3] can be described thus: […] human Hs578Ts(i)8 cells assessed as reduction in cell viability after 24 hrs. An outline of the steps: as §3
Assay [4] in a line: as §2. An outline of the steps: as §1

The structures appear in SMILES notation. Calls of active or inactive are those of the source. The rule behind the calls is not given here.

Take `CCC(=O)c1ccc(OCC(=O)O)c(C)c1C`: the inhibition result in the assay on LNCaP C4-2B [1] and in the assay filed under Homo sapiens was “inactive” throughout. Further, the IC20 (with LNCaP C4-2B [2]; in assay [3]) was > 100 µM throughout.
With `C=C(CC)C(=O)c1ccc(OCC(=O)O)c(Cl)c1Cl` [ETHACRYNIC ACID], the inhibition entry in the assay with LNCaP C4-2B [1] and in the assay filed under Homo sapiens was “inactive” throughout. The 20% effect concentration (IC20) in the assay with LNCaP C4-2B [2] is 10 µM; in assay [3] it was 80 µM.
For the compound `CCOC(=O)COc1ccc(C(=O)CC)c(C)c1`, the inhibition at 100 µM with LNCaP C4-2B [1] stood at 23%; in assay [4], 19%. The IC20 (in the assay on LNCaP C4-2B [2]; in assay [3]) was > 100 µM throughout.
Turning to `CCCC(=O)c1ccc(OCC(=O)OCC)c(C)c1C`, the inhibition entry in the assay on LNCaP C4-2B [1] and in the assay listed under Homo sapiens was “inactive” in each case. In addition, the IC20 in the assay with LNCaP C4-2B [2] is 50 µM; in assay [3] it was > 100 µM.
As for `CCC(=O)c1ccc(O)cc1C`, the inhibition at 100 µM with LNCaP C4-2B [1] worked out at 65%; in assay [4] it was 86%. Also, the 20% effect concentration (IC20) (in the assay with LNCaP C4-2B [2]; in assay [3]) was > 100 µM each time.
For the compound `CCC(=O)c1ccc(O)c(C)c1C`, in the assay with LNCaP C4-2B [1], the inhibition entry is “inactive”. The same compound came in with an inhibition at 100 µM in assay [4] of 17%. Besides, the concentration for an effect of 20% (IC20) (with LNCaP C4-2B [2]; in assay [3]) was > 100 µM each time.
With `CCC(=O)c1ccc(O)cc1` [PAROXYPROPIONE], the inhibition at 100 µM in the assay on LNCaP C4-2B [1] was 25%; in assay [4], 28%. Moreover, the IC20 (with LNCaP C4-2B [2]; in assay [3]) was > 100 µM throughout.
As to `CCOC(=O)COc1ccc(C(=O)CC)c(C)c1C`, the inhibition result in the assay with LNCaP C4-2B [1] and in the assay listed under Homo sapiens was “inactive” throughout. In addition, the IC20 (in the assay with LNCaP C4-2B [2]; in assay [3]) was > 100 µM each time.
As to `CCCC(=O)c1ccc(OCC(=O)O)c(C)c1C`, the inhibition result with LNCaP C4-2B [1] and in the assay filed under Homo sapiens was “inactive” each time. Further, the concentration for an effect of 20% (IC20) (in the assay on LNCaP C4-2B [2]; in assay [3]) was > 100 µM in each case.
